From ChEMBL document CHEMBL4765361, “Rational modification, synthesis and biological evaluation of 3,4-dihydroquinoxalin-2(1H)-one derivatives as potent and selective c-Jun N-terminal kinase 3 (JNK3) inhibitors” (Eur J Med Chem, 2020)
Active and inactive are the calls of the source. The calls are words filed in the database; no cut-off is given here.

Experiments:
[1] = biological target: T1, Mitogen-activated protein kinase 8 (Homo sapiens, UniProt P45983); assay: Inhibition of human JNK1alpha1 at 10 uM after 40 mins by [gamma-33ATP] radiometric assay relative to control
[2] = biological target: T2, Mitogen-activated protein kinase 10 (Homo sapiens, UniProt P53779); assay: Inhibition of human JNK3 at 10 uM after 40 mins by [gamma-33ATP] radiometric assay relative to control
[3] = biological target: T2, Mitogen-activated protein kinase 10; assay: Inhibition of human JNK3 after 40 mins by [gamma-33ATP] radiometric assay relative to control
[4] = biological target: T1, Mitogen-activated protein kinase 8; assay: Inhibition of human JNK1alpha1 at 30 uM after 40 mins by [gamma-33ATP] radiometric assay relative to control
[5] = biological target: T1, Mitogen-activated protein kinase 8; assay: Inhibition of human JNK1alpha1 at 100 uM after 40 mins by [gamma-33ATP] radiometric assay relative to control
[6] = biological target: T3, Mitogen-activated protein kinase 9 (Homo sapiens, UniProt P45984); assay: Inhibition of human JNK2alpha2 at 10 uM after 40 mins by [gamma-33ATP] radiometric assay relative to control
Target sequence in this assay (P45984 whole entry, looked up): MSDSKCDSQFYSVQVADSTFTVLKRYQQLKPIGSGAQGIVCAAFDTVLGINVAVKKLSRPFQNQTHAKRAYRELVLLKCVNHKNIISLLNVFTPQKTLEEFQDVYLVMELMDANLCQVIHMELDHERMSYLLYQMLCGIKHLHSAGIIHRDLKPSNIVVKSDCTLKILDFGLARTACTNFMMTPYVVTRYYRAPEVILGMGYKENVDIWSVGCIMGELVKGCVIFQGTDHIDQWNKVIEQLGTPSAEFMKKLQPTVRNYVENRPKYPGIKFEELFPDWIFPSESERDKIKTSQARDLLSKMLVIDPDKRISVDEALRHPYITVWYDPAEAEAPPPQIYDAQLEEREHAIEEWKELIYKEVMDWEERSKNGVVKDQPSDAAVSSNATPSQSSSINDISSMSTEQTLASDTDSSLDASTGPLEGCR

[7] = biological target: T3, Mitogen-activated protein kinase 9; assay: Inhibition of human JNK2alpha2 at 30 uM after 40 mins by [gamma-33ATP] radiometric assay relative to control
Target sequence in this assay (P45984 whole entry, looked up): as above

[8] = biological target: T3, Mitogen-activated protein kinase 9; assay: Inhibition of human JNK2alpha2 at 100 uM after 40 mins by [gamma-33ATP] radiometric assay relative to control
Target sequence in this assay (P45984 whole entry, looked up): as above

[9] = biological target: T4, Epithelial discoidin domain-containing receptor 1 (Homo sapiens, UniProt Q08345); assay: Inhibition of human DDR1 at 10 uM using KKKSPGEYVNIEFG as substrate after 40 mins by [gamma-33P]-ATP assay
Method in brief: (§1)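 Human DDR1 in 8 mM MOPS pH 7.0, 0.2 mM EDTA, 250 μM peptide substrate, 10 mM Mg acetate, [γ-33P]-ATP (approx. 500 cpm/pmol); started with MgATP, 40 min room temperature, stopped with 3% phosphoric acid, spotted on P30 filtermat, washed in 75 mM phosphoric acid and methanol, scintillation counted. Activity as % of no-inhibitor control.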

[10] = biological target: T5, Discoidin domain-containing receptor 2 (Homo sapiens) (UniProt Q16832); assay: Inhibition of human DDR2 at 10 uM using KKSRGDYMTMQIG as substrate after 40 mins by [gamma-33P]-ATP assay
T5 sequence (whole entry): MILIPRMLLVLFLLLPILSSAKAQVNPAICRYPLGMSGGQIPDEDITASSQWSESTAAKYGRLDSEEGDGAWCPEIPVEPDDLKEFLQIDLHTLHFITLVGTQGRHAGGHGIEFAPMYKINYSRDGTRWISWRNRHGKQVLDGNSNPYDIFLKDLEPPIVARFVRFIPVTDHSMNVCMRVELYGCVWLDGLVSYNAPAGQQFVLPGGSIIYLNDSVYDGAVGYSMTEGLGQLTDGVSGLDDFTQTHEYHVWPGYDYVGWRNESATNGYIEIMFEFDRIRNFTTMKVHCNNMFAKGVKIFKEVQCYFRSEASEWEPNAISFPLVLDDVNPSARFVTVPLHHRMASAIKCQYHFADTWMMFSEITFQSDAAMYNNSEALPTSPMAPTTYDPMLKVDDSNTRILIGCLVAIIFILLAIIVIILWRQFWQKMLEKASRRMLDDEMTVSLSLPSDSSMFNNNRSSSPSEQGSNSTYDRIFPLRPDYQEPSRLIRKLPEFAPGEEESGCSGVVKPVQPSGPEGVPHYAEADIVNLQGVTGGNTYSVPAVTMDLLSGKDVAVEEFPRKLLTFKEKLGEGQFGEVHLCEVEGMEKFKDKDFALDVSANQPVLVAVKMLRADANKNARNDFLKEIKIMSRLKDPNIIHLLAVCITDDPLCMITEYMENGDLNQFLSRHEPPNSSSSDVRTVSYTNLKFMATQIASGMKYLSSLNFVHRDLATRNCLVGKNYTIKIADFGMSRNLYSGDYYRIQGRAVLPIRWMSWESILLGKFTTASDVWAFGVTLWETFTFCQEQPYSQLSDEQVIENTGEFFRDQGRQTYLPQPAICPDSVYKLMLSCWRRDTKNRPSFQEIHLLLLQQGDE
Method in brief: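 Human DDR2 in 8 mM MOPS pH 7.0, 0.2 mM EDTA, 250 μM peptide, 10 mM MnCl2 plus 10 mM Mg acetate, [γ-33P]-ATP (approx. 500 cpm/pmol). Reaction started with MgATP, run 40 min at room temperature, quenched with 3% phosphoric acid; P30 filtermat capture, phosphoric acid/methanol washes, scintillation counting; activity relative to no-inhibitor control set as 100%.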

[11] = system: Epidermal growth factor receptor (Homo sapiens), P00533 [L858R,T790M]; assay: Inhibition of human EGFR L858R/T790M mutant at 10 uM GGMEDIYFEFMGGKKK as substrate measured after 40 mins in presence of [gamma-33P]ATP by radiometric assay
Method in brief: (§2)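 EGFR T790M/L858R (human) in 8 mM MOPS pH 7.0, 0.2 mM EDTA, 250 μM peptide substrate, 10 mM Mg acetate, [γ-33P]-ATP (approx. 500 cpm/pmol); initiated with MgATP, 40 min room temperature, terminated with 3% phosphoric acid, P30 filtermat, 75 mM phosphoric acid and methanol washes, scintillation counting.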

[12] = system: Epidermal growth factor receptor (Homo sapiens), P00533 [L858R]; assay: Inhibition of human EGFR L858R at 10 uM using poly[Glu:Tyr] (4:1) as substrate measured after 40 mins in presence of [gamma-33P]ATP by radiometric assay
Method in brief: (§3)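 Human EGFR L858R incubated in 8 mM MOPS pH 7.0, 0.2 mM EDTA, 10 mM MnCl2, 0.1 mg/mL poly(Glu,Tyr) 4:1, 10 mM Mg acetate, [γ-33P]-ATP (approx. 500 cpm/pmol); MgATP start, 40 min room temperature, 3% phosphoric acid stop, Filtermat A spotting, washes in 75 mM phosphoric acid and methanol, scintillation readout; % of uninhibited activity.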

[13] = biological target: T1, Mitogen-activated protein kinase 8; assay: Inhibition of human JNK1alpha1 after 40 mins by [gamma-33ATP] radiometric assay relative to control
[14] = biological target: T3, Mitogen-activated protein kinase 9; assay: Inhibition of human JNK2alpha2 after 40 mins by [gamma-33ATP] radiometric assay relative to control
Target sequence in this assay (P45984 whole entry): as the sequence (P45984 whole entry, looked up) above

[15] = biological target: T4, Epithelial discoidin domain-containing receptor 1; assay: Inhibition of human DDR1 using KKKSPGEYVNIEFG as substrate after 40 mins by [gamma-33P]-ATP assay; method in brief: as §1
[16] = biological target: Epidermal growth factor receptor (Homo sapiens, UniProt P00533, L858R/T790M); assay: Inhibition of human EGFR L858R/T790M mutant GGMEDIYFEFMGGKKK as substrate measured after 40 mins in presence of [gamma-33P]ATP by radiometric assay; method in brief: as §2
[17] = biological target: Epidermal growth factor receptor (Homo sapiens, UniProt P00533, L858R); assay: Inhibition of human EGFR L858R using poly[Glu:Tyr] (4:1) as substrate measured after 40 mins in presence of [gamma-33P]ATP by radiometric assay; method in brief: as §3

T2 sequence (P53779 whole entry): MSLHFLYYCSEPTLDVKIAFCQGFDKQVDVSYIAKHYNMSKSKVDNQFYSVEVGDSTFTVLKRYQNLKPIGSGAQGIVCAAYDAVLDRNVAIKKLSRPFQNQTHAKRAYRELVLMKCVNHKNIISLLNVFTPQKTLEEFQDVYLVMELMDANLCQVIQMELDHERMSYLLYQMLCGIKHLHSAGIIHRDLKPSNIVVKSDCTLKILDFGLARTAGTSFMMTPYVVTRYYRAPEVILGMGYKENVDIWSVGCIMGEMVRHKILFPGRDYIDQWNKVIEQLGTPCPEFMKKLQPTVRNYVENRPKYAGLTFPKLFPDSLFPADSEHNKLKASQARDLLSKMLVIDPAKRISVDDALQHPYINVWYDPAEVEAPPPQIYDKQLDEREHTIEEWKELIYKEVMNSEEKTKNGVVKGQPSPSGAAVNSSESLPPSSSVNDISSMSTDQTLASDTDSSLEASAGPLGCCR
T1 sequence (P45983 whole entry): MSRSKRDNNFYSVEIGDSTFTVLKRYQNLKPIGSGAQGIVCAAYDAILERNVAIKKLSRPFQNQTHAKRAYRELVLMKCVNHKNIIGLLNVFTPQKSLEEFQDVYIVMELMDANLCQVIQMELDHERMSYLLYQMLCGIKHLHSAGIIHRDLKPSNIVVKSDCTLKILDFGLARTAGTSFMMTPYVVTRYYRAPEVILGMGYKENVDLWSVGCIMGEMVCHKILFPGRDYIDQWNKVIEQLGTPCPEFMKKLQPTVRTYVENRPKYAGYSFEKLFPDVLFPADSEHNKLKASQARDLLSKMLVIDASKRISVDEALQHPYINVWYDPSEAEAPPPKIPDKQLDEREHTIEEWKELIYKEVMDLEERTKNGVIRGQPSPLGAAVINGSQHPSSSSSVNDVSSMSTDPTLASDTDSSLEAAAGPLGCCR
T4 sequence (Q08345 whole entry, the tested form may be a part): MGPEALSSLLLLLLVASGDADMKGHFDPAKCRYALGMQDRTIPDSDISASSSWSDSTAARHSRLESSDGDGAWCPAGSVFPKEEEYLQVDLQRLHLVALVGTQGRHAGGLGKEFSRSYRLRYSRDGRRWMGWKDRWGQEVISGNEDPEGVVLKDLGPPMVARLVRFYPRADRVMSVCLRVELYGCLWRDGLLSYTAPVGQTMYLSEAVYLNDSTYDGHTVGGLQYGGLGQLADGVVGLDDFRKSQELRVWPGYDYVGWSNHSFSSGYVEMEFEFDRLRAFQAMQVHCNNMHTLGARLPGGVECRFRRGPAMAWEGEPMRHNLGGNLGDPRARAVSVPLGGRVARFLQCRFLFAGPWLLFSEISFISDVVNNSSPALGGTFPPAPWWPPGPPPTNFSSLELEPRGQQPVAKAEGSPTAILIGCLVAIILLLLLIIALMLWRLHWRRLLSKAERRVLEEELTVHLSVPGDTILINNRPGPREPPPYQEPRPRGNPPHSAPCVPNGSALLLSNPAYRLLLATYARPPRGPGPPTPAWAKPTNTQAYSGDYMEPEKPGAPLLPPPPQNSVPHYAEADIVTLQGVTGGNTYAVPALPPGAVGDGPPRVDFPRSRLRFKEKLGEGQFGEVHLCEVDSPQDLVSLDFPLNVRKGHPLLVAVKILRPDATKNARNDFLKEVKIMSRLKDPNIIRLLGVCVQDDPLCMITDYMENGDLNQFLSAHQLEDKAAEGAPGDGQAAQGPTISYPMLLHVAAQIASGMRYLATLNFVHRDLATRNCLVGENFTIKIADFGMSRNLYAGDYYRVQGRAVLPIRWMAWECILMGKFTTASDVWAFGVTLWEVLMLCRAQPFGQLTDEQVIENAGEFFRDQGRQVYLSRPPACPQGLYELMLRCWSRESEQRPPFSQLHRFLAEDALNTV
Chain of Epidermal growth factor receptor (Homo sapiens), P00533 [L858R] (P00533 whole entry L858R): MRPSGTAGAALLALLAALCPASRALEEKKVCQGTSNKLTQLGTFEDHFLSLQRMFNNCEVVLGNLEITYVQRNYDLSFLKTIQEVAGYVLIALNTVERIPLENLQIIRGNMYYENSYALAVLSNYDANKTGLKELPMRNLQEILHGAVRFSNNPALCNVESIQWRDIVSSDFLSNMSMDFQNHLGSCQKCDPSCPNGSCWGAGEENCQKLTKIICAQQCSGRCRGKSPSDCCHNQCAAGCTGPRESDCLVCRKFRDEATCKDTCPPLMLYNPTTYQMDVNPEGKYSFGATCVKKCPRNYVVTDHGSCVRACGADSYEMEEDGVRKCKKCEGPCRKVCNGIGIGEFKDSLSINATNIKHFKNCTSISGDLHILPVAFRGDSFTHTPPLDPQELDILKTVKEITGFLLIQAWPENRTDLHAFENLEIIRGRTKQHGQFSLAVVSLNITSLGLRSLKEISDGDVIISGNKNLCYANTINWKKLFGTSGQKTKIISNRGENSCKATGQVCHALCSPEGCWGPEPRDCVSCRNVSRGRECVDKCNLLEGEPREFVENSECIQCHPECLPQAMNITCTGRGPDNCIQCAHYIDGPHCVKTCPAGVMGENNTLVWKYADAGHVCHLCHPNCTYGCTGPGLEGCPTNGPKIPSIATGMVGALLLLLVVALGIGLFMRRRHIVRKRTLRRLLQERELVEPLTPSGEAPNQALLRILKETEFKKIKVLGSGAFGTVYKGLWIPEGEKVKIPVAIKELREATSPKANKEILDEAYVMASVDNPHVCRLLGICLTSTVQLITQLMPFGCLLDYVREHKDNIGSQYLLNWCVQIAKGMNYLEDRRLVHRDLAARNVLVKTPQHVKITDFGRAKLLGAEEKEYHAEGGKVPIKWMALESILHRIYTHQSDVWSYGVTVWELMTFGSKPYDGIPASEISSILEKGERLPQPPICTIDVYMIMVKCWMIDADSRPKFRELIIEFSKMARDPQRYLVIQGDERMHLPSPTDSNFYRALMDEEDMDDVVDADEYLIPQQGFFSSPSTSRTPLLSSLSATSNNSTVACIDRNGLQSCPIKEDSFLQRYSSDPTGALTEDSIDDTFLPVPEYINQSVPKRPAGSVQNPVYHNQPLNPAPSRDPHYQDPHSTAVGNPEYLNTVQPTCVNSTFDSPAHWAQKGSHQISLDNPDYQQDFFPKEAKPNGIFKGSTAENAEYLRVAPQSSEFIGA

Row | inhibition [1] | inhibition [2] [%] | IC50 [3] [nM] | inhibition [4] | inhibition [5] | inhibition [6] | inhibition [7] | inhibition [8] | inhibition [9] | inhibition [10] | inhibition [11] | inhibition [12] | IC50 [13] [µM] | IC50 [14] [µM] | IC50 [15] [µM] | IC50 [16] [µM] | IC50 [17] [µM] | SMILES
1 | inactive | 70 | 5600 | inactive | inactive | inactive | inactive | inactive | inactive | Active |  |  |  |  |  |  |  | COc1cccc(C(=O)/C=C2\Nc3ccccc3NC2=O)c1
2 | inactive | 88 | 190 | inactive | inactive | inactive | inactive | inactive |  |  | inactive | inactive | > 100 | > 100 | > 10 | > 10 | > 10 | N#Cc1ccc2c(c1)N/C(=C\C(=O)c1cccc3ccccc13)C(=O)N2
